{
  "source": "ChEMBL document CHEMBL1145482",
  "about": "“Acquired echinocandin resistance in a Candida krusei isolate due to modification of glucan synthase” (Antimicrob Agents Chemother, 2007)",
  "key": {"[1]": {"tested_on": "Pichia kudriavzevii", "test": "Antifungal activity against FKS1 T2080K mutation containing Candida krusei 100 isolate from acute myelogenous leukemia patient by broth microdilution method", "format": "functional"}, "[2]": {"tested_on": "Pichia kudriavzevii", "test": "Antifungal activity against Candida krusei 98 isolate from acute myelogenous leukemia patient by broth microdilution method", "format": "functional"}, "[3]": {"tested_on": "Pichia kudriavzevii", "test": "Ratio of MIC of FKS1 T2080K mutation containing Candida krusei 100 isolate to MIC of Candida krusei 98 isolate from acute myelogenous leukemia patient by broth microdilution method", "format": "functional"}, "[4]": {"molecular_target": "1,3-beta-D-glucan synthase subunit (Pichia kudriavzevii, UniProt Q4U2W2, F655C)", "sequence (Q4U2W2 entry or part of it F655C)": "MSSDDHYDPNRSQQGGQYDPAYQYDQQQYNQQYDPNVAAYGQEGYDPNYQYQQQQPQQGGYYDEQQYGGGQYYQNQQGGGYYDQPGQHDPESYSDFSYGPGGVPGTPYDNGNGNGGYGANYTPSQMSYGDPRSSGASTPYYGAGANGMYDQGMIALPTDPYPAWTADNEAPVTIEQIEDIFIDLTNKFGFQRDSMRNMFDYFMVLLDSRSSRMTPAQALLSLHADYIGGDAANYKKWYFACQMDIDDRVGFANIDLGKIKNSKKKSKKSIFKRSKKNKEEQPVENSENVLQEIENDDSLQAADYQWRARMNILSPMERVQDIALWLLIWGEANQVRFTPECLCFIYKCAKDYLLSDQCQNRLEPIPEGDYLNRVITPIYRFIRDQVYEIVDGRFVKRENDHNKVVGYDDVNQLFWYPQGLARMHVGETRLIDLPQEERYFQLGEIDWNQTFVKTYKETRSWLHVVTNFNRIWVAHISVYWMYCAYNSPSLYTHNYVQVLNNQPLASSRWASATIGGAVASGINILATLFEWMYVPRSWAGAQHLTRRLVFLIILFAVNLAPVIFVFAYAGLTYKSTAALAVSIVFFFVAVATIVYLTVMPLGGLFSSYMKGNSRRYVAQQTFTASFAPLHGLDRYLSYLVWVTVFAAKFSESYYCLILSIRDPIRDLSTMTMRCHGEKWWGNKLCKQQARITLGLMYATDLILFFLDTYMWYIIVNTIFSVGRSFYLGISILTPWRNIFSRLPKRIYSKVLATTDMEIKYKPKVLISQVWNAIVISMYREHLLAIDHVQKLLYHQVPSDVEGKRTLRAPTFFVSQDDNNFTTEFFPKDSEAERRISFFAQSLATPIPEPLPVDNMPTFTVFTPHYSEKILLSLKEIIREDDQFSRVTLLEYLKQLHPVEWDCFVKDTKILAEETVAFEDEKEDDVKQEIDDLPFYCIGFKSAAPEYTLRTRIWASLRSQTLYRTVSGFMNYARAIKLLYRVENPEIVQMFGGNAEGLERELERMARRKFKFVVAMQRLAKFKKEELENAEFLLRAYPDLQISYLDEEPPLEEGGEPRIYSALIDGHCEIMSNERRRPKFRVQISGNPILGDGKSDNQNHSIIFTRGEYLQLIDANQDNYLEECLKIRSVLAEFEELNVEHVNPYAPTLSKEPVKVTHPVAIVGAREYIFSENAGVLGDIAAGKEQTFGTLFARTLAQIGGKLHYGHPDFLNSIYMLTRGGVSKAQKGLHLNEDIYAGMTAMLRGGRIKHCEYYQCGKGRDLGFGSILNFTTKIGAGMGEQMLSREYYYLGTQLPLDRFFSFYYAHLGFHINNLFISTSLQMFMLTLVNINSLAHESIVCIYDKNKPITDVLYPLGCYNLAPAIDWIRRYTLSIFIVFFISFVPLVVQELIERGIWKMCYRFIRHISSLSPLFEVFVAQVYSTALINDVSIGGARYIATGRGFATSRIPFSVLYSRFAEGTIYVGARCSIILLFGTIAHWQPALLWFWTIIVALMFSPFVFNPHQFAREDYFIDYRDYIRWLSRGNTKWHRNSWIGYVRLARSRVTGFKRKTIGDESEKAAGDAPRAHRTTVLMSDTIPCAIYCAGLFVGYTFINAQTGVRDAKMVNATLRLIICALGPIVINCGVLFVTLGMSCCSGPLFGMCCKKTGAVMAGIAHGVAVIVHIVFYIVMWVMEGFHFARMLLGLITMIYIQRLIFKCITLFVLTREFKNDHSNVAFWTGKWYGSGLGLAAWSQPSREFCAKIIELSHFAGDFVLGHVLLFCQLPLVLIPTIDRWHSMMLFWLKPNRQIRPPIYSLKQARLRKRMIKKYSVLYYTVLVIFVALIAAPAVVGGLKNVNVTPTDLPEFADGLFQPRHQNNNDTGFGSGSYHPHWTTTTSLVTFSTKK", "test": "Inhibition of FKS1 T2080K mutant from Candida krusei 100 isolate", "how_it_was_run": "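Glucan synthase enzyme complex isolated from posttreatment strain Ck-100. Caspofungin titrated against the enzyme. Inhibition curve fitted with a two-site competition algorithm to give IC50 in ng/ml.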"}, "[5]": {"molecular_target": "1,3-beta-D-glucan synthase subunit (Pichia kudriavzevii, UniProt Q4U2W2)", "sequence (Q4U2W2 whole entry)": "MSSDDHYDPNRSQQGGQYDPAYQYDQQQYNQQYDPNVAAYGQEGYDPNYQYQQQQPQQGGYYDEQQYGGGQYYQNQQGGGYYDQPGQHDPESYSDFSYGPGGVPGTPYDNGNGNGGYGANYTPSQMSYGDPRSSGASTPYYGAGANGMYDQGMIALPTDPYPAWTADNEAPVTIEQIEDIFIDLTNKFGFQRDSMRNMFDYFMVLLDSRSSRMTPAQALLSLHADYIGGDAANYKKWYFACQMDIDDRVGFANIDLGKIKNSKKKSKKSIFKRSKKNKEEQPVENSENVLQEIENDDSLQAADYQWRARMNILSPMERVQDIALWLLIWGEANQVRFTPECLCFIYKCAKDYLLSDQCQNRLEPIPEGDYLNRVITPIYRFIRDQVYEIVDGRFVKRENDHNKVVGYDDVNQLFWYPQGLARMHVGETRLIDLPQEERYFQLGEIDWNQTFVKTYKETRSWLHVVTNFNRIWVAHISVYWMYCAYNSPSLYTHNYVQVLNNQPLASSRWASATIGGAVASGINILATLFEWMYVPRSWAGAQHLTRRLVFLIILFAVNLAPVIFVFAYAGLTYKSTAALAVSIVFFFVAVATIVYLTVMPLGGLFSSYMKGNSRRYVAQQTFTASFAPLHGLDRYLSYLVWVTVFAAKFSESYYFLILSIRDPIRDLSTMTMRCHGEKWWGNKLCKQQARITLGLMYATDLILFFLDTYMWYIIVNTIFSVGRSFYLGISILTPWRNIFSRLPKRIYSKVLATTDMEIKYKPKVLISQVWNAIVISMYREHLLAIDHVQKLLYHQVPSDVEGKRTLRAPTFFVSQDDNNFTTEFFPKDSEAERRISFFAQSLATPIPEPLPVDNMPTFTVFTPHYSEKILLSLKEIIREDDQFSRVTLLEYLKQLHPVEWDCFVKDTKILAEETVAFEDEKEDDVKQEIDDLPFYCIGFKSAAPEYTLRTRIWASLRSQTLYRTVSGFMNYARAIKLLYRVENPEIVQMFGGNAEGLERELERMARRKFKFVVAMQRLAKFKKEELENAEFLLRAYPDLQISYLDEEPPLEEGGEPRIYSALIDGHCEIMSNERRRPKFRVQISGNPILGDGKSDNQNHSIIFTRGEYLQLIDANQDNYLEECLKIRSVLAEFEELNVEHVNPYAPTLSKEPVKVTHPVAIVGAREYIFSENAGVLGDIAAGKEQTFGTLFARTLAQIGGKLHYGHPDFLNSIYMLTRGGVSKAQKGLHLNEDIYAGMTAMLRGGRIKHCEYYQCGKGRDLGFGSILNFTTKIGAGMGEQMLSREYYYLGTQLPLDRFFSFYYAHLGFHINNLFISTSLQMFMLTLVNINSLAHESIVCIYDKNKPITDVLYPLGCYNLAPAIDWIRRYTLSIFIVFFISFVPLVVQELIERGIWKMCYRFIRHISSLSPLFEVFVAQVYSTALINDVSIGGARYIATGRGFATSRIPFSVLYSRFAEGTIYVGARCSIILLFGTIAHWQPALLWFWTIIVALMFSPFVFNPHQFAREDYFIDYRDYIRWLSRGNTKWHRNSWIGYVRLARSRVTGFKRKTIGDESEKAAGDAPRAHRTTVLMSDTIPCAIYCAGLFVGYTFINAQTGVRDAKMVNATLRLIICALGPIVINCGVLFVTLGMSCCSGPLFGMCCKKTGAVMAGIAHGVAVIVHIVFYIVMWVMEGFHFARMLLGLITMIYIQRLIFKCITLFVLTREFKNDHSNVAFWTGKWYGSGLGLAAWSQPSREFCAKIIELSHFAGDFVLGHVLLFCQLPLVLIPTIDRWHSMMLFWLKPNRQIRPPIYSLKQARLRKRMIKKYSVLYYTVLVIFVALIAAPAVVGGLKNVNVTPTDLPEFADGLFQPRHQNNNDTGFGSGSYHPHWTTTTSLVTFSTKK", "test": "Inhibition of FKS1 from Candida krusei 98 isolate", "how_it_was_run": "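Glucan synthase enzyme complex isolated from the pretreatment clinical strain Ck-98 and titrated with the echinocandin. Inhibition curves were fitted with a sigmoidal variable-slope dose-response model to give IC50 in ng/ml.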"}},
  "note": "*1 amine or outer side, *2 acyl side, *3 side chain or, on linkers, in order; H or OH if unused. Where a SMILES comes first, the peptide text is derived from it. Bridges are numbered along the chain shown (N, C = ends). [ ]: non-standard residue; d: D form. The star is where a group is joined. hTyr(3S-OH,4S-OH,3'-OSO3H) = N[C@H](C(=O)O)[C@H](O)[C@@H](O)c1ccc(O)c(OS(=O)(=O)O)c1; pTerphenylCO(4''-OnC5H11) = CCCCCOc1ccc(-c2ccc(-c3ccc(C(=O)*)cc3)cc2)cc1; Orn(4R-OH,5R-OH) = O=C([C@H](C[C@@H](O)[C@@H](O)N[*:3])N[*:1])[*:2]; hTyr(3S-OH,4S-OH) = N[C@H](C(=O)O)[C@H](O)[C@@H](O)c1ccc(O)cc1; Pro(3S-OH,4S-Me) = C[C@H]1CN[C@H](C(=O)O)[C@H]1O; X1 = CCCCCOc1ccc(-c2cc(-c3ccc(C(=O)*)cc3)no2)cc1; Gln(3R-OH) = NC(=O)C[C@@H](O)[C@H](N)C(=O)O; Hyp = O=C(O)[C@@H]1C[C@@H](O)CN1",
  "data": [
    {"smiles": "CCCCCOc1ccc(-c2ccc(-c3ccc(C(=O)N[C@H]4C[C@@H](O)[C@@H](O)NC(=O)[C@@H]5[C@@H](O)[C@@H](C)CN5C(=O)[C@H]([C@@H](C)O)NC(=O)[C@H]([C@H](O)[C@@H](O)c5ccc(O)cc5)NC(=O)[C@@H]5C[C@@H](O)CN5C(=O)[C@H]([C@@H](C)O)NC4=O)cc3)cc2)cc1", "note": "[ANIDULAFUNGIN] ({pTerphenylCO(4''-OnC5H11)}-[Orn(4R-OH,5R-OH)]T[Hyp][hTyr(3S-OH,4S-OH)]T[Pro(3S-OH,4S-Me)]; lactam 1-C)", "values": [
      {"measurement": "MIC", "setting": "[1]", "result": 4, "unit": "µg/mL"},
      {"measurement": "MIC", "setting": "[2]", "result": 0.25, "unit": "µg/mL"},
      {"measurement": "Ratio", "setting": "[3]", "result": 16}
    ]},
    {"smiles": "CC[C@H](C)C[C@H](C)CCCCCCCCC(=O)N[C@H]1C[C@@H](O)[C@@H](NCCN)NC(=O)[C@@H]2[C@@H](O)CCN2C(=O)[C@H]([C@H](O)CCN)NC(=O)[C@H]([C@H](O)[C@@H](O)c2ccc(O)cc2)NC(=O)[C@@H]2C[C@@H](O)CN2C(=O)[C@H]([C@@H](C)O)NC1=O", "note": "[CASPOFUNGIN]", "values": [
      {"measurement": "IC50", "setting": "[4]", "result": 3.61, "unit": "µM"},
      {"measurement": "MIC", "setting": "[1]", "result": 8, "unit": "µg/mL"},
      {"measurement": "IC50", "setting": "[5]", "result": 0.00622, "unit": "µM"},
      {"measurement": "MIC", "setting": "[2]", "result": 0.25, "unit": "µg/mL"},
      {"measurement": "Ratio", "setting": "[3]", "result": 32}
    ]},
    {"smiles": "CCCCCOc1ccc(-c2cc(-c3ccc(C(=O)N[C@H]4C[C@@H](O)[C@@H](O)NC(=O)[C@@H]5[C@@H](O)[C@@H](C)CN5C(=O)[C@H]([C@H](O)CC(N)=O)NC(=O)[C@H]([C@H](O)[C@@H](O)c5ccc(O)c(OS(=O)(=O)O)c5)NC(=O)[C@@H]5C[C@@H](O)CN5C(=O)[C@H]([C@@H](C)O)NC4=O)cc3)no2)cc1", "note": "[MICAFUNGIN] (X1-[Orn(4R-OH,5R-OH)]T[Hyp][hTyr(3S-OH,4S-OH,3'-OSO3H)][Gln(3R-OH)][Pro(3S-OH,4S-Me)]; lactam 1-C)", "values": [
      {"measurement": "MIC", "setting": "[1]", "result": 4, "unit": "µg/mL"},
      {"measurement": "MIC", "setting": "[2]", "result": 0.25, "unit": "µg/mL"},
      {"measurement": "Ratio", "setting": "[3]", "result": 16}
    ]}
  ]
}
